Source: ChEMBL document CHEMBL4602651, “Development of selective mono or dual PROTAC degrader probe of CDK isoforms” (Eur J Med Chem, 2020)
Calls of active or inactive are those of the source. The calls are words filed in the database; no cut-off is given here.

Key:
[1] = target: T1, Protein cereblon/Cyclin-dependent kinase 2/Cyclin-dependent kinase 9 (Homo sapiens, UniProt P24941+P50750+Q96SW2); assay: Protac activity at CRBN/CDK2/CDK9 in AR-negative human PC3 cells assessed as induction of CDK2 protein degradation after 24 hrs by Western blot analysis; type: cell-based; conditions: PC-3
In short: (§1)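 PC-3 cells exposed to a degrader concentration series, then immunoblotted for CDK2 and CDK9 versus β-tubulin. The figure legend gives 24 h exposure. DC50 taken as mean of 2 determinations from densitometry.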

[2] = test system: PC-3; assay: Antiproliferative activity against AR-negative human PC3 cells assessed as reduction in cell viability after 5 days by CCK8 assay; type: functional, cell-based; conditions: PC-3, 120 h
In short: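 Cells seeded at 3 × 10^3 per well for 24 h, then dosed in 10-point, 3-fold serial dilution from 10 µM. CCK-8 added after 5 days, 4 h at 37 °C, absorbance at 450 nm. IC50 averaged from three separate determinations (at least two independent runs, duplicate wells). PC-3 grown in DMEM/F12 (1:1), LO2 in RPMI 1640, both with 10% FBS.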

[3] = target: T1, Protein cereblon/Cyclin-dependent kinase 2/Cyclin-dependent kinase 9; assay: Protac activity at CRBN/CDK2/CDK9 in AR-negative human PC3 cells assessed as induction of CDK9 protein degradation after 24 hrs by Western blot analysis; type: cell-based; conditions: PC-3; in short: as §1
[4] = target: T2, Protein cereblon/Cyclin-dependent kinase 9 (Homo sapiens) (UniProt P50750+Q96SW2); assay: Protac activity at CRBN/CDK9 in AR-negative human PC3 cells assessed as induction of CDK9 protein degradation at 30 uM after 12 hrs by Western blot analysis; type: cell-based; conditions: PC-3
T2 sequence (P50750 whole entry, looked up): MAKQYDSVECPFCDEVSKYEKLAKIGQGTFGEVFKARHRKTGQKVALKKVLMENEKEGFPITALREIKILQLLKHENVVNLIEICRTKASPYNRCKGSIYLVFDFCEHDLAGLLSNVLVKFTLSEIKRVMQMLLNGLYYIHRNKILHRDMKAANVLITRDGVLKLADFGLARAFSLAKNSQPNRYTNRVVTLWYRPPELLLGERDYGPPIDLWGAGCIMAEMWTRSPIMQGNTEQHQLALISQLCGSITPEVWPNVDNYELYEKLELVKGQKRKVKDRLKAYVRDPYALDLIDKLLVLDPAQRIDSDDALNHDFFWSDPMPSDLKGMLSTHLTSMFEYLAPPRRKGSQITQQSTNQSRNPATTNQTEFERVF
T2 sequence (Q96SW2 whole entry, looked up): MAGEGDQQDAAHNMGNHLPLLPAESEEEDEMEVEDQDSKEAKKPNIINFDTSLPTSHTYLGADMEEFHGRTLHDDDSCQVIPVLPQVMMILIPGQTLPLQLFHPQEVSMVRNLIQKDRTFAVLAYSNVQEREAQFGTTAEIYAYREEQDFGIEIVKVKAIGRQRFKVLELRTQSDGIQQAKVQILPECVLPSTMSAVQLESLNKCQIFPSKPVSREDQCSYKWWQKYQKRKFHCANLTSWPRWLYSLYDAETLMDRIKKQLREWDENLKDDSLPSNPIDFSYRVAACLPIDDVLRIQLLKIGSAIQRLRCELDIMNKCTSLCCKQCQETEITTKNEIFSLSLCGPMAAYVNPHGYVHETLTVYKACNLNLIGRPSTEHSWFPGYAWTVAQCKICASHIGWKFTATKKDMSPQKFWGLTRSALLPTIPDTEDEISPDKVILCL
In short: (§2)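 PC-3 cells (DMEM/F12 1:1, 10% FBS, 1% pen/strep, 37 °C, 5% CO2) plated at 5 × 10^5 per well, exposed to compound for 12 h. RIPA lysates with protease inhibitors; 50 µg total protein run on 10% SDS-PAGE, transferred to PVDF, blocked in 5% milk/TBS-T. Probed with anti-CDK9 (1/1000), β-tubulin loading control, HRP secondary, chemiluminescence; bands scored as degradation detected or not.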

[5] = target: T2, Protein cereblon/Cyclin-dependent kinase 9 (Homo sapiens); assay: Protac activity at CRBN/CDK9 in AR-negative human PC3 cells assessed as induction of CDK9 protein degradation at 1 uM after 12 hrs by Western blot analysis; type: cell-based; conditions: PC-3; in short: as §2
[6] = target: T3, Protein cereblon/Cyclin-dependent kinase 2 (Homo sapiens) (UniProt P24941+Q96SW2); assay: Protac activity at CRBN/CDK2 in AR-negative human PC3 cells assessed as induction of CDK2 protein degradation at 50 nM after 12 hrs by Western blot analysis; type: cell-based; conditions: PC-3
In short: (§3)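 PC-3 cells (5 × 10^5 per well) treated 12 h at single concentrations (50 nM, 500 nM, 1, 5 or 30 µM). RIPA lysates (50 µg) run on 10% SDS-PAGE and immunoblotted for CDK2, CDK5, CDK9 with β-tubulin loading control, then detected by chemiluminescence. Band intensities quantified densitometrically.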

[7] = target: T3, Protein cereblon/Cyclin-dependent kinase 2 (Homo sapiens); assay: Protac activity at CRBN/CDK2 in AR-negative human PC3 cells assessed as induction of CDK2 protein degradation at 1 uM after 12 hrs by Western blot analysis; type: cell-based; conditions: PC-3; in short: as §3
[8] = target: T2, Protein cereblon/Cyclin-dependent kinase 9 (Homo sapiens); assay: Protac activity at CRBN/CDK9 in AR-negative human PC3 cells assessed as induction of CDK9 protein degradation at 50 nM after 12 hrs by Western blot analysis; type: cell-based; conditions: PC-3; in short: as §2
[9] = target: T3, Protein cereblon/Cyclin-dependent kinase 2 (Homo sapiens); assay: Protac activity at CRBN/CDK2 in AR-negative human PC3 cells assessed as induction of CDK2 protein degradation at 30 uM after 12 hrs by Western blot analysis; type: cell-based; conditions: PC-3; in short: as §3
[10] = target: Protein cereblon/Cyclin-dependent kinase 5 (Homo sapiens) (UniProt Q00535+Q96SW2); assay: Protac activity at CRBN/CDK5 in AR-negative human PC3 cells assessed as induction of CDK5 protein degradation at 1 uM after 12 hrs by Western blot analysis; type: cell-based; conditions: PC-3; in short: as §3
Chain of Protein cereblon/Cyclin-dependent kinase 5 (Homo sapiens) (Q00535 whole entry, looked up): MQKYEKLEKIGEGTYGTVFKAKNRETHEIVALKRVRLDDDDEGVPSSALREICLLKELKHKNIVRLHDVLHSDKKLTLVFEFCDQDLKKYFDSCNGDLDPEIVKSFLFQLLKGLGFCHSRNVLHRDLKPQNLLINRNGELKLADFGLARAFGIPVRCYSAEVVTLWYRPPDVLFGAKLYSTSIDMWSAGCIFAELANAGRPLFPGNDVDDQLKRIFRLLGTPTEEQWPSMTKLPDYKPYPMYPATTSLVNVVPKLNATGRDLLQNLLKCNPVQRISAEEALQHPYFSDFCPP
Chain of Protein cereblon/Cyclin-dependent kinase 5 (Homo sapiens) (Q96SW2 whole entry, looked up): as the sequence (Q96SW2 whole entry, looked up) above

[11] = target: T3, Protein cereblon/Cyclin-dependent kinase 2 (Homo sapiens); assay: Protac activity at CRBN/CDK2 in AR-negative human PC3 cells assessed as CDK2 degradation at 1 uM preincubated with proteasome inhibitor MG132 for 2 hrs and measured after 8 hrs by Western blot analysis; type: cell-based; conditions: PC-3
In short: (§4)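 PC-3 cells pretreated 2 h with 10 µM DMSO, AT-7519, pomalidomide or MG-132, then degrader at 1 µM for 8 h. CDK2 immunoblotted against β-tubulin loading control, with 50 µg protein per lane on 10% SDS-PAGE and ECL detection.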

[12] = target: T3, Protein cereblon/Cyclin-dependent kinase 2 (Homo sapiens); assay: Protac activity at CRBN/CDK2 in AR-negative human PC3 cells assessed as CDK2 degradation at 1 uM preincubated with pomalidomide for 2 hrs and measured after 8 hrs by Western blot analysis; type: cell-based; conditions: PC-3; in short: as §4
[13] = target: T2, Protein cereblon/Cyclin-dependent kinase 9 (Homo sapiens); assay: Protac activity at CRBN/CDK9 in AR-negative human PC3 cells assessed as induction of CDK9 protein degradation at 5 uM after 12 hrs by Western blot analysis; type: cell-based; conditions: PC-3; in short: as §2
[14] = target: T3, Protein cereblon/Cyclin-dependent kinase 2 (Homo sapiens); assay: Protac activity at CRBN/CDK2 in AR-negative human PC3 cells assessed as CDK2 degradation at 1 uM preincubated with AT-7519 for 2 hrs and measured after 8 hrs by Western blot analysis; conditions: PC-3
[15] = test system: PC-3; assay: Induction of cell cycle arrest in human PC3 cells assessed as accumulation at G2/M phase at 3 uM after 48 hrs by propidium iodide staining based flow cytometry (reference value: 22.24%); type: functional
[16] = test system: PC-3; assay: Induction of cell cycle arrest in human PC3 cells assessed as accumulation at G0/G1 phase at 3 uM after 48 hrs by propidium iodide staining based flow cytometry (reference value: 59.80%); type: functional
[17] = test system: PC-3; assay: Induction of cell cycle arrest in human PC3 cells assessed as accumulation at S phase at 3 uM after 48 hrs by propidium iodide staining based flow cytometry (reference value: 17.96%); type: functional
[18] = target: T1, Protein cereblon/Cyclin-dependent kinase 2/Cyclin-dependent kinase 9; assay: Protac activity at CRBN/CDK2/CDK9 in AR-negative human PC3 cells assessed as CDK2 degradation at 10^-1 to 10^3 nM after 12 hrs by Western blot analysis; type: cell-based; conditions: PC-3
[19] = target: T1, Protein cereblon/Cyclin-dependent kinase 2/Cyclin-dependent kinase 9; assay: Protac activity at CRBN/CDK2/CDK9 in AR-negative human PC3 cells assessed as CDK9 degradation at 10^-1 to 10^3 nM after 12 hrs by Western blot analysis; type: cell-based; conditions: PC-3

In the case of `O=C(CCC(=O)N1CCN(Cc2ccc(NC(=O)c3n[nH]cc3Nc3ncnc4[nH]ccc34)cc2)CC1)NCCCCNC(=O)COc1cccc2c1C(=O)N(C1CCC(=O)NC1=O)C2=O` (stereo not drawn), the Activity [1] is reported as “inactive”, the IC50 [2] is reported as 13400 nM and the Activity [3] is reported as “inactive”.
With `O=C(CCC(=O)N1CCN(Cc2ccc(NC(=O)c3n[nH]cc3Nc3ncnc4[nH]ccc34)cc2)CC1)NCCNC(=O)COc1cccc2c1C(=O)N(C1CCC(=O)NC1=O)C2=O` (stereo not drawn) the Activity [4] was “Active”, the IC50 [2] was 8030 nM and the Activity [5] was “Active”.
`O=C(CCC(=O)N1CCC(NC(=O)c2n[nH]cc2NC(=O)c2c(Cl)cccc2Cl)CC1)NCCCCCCNc1cccc2c1C(=O)N(C1CCC(=O)NC1=O)C2=O` (stereo not drawn) was tested, and the IC50 [2] was 14600 nM.
Work on `O=C(CCC(=O)N1CCC(NC(=O)c2n[nH]cc2NC(=O)c2c(Cl)cccc2Cl)CC1)NCCCOCCOCCOCCCNC(=O)COc1cccc2c1C(=O)N(C1CCC(=O)NC1=O)C2=O` (stereo not drawn) yielded an IC50 [2] of 2020 nM.
In the case of `O=C(CCC(=O)N1CCN(Cc2ccc(NC(=O)c3n[nH]cc3Nc3ncnc4[nH]ccc34)cc2)CC1)NCCCCNc1cccc2c1C(=O)N(C1CCC(=O)NC1=O)C2=O` (stereo not drawn), the Activity [6] is reported as “Active”, the Activity [7] is reported as “inactive” and the Activity [8] is reported as “Active”. The Activity [9] was “inactive”, the Activity [4] was “Active” and the IC50 [2] was 1380 nM.
`O=C(COc1cccc2c1C(=O)N(C1CCC(=O)NC1=O)C2=O)NCCOCCOCC(=O)N1CCC(NC(=O)c2n[nH]cc2NC(=O)c2c(Cl)cccc2Cl)CC1` (stereo not drawn) was tested, and the Activity [10] was “inactive”, the Activity [7] was “Active” and the Activity [4] was “Active”. The Activity [11] was “inactive”, the IC50 [2] was 840 nM and the Activity [12] was “inactive”. For the same compound, the Activity [5] was “inactive”, the Activity [13] was “Active” and the Activity [14] was “inactive”.
`CN1CCN(Cc2ccc(NC(=O)c3n[nH]cc3Nc3ncnc4[nH]ccc34)cc2)CC1` was tested, and the Activity [15] was 37.9%, the Activity [16] was 45.58% and the Activity [17] was 16.52%. For the same compound, the IC50 [2] was 690 nM.
In the case of `O=C(CCC(=O)N1CCN(Cc2ccc(NC(=O)c3n[nH]cc3Nc3ncnc4[nH]ccc34)cc2)CC1)NCCCOCCOCCOCCCNC(=O)COc1cccc2c1C(=O)N(C1CCC(=O)NC1=O)C2=O` (stereo not drawn), the Activity [1] is reported as “inactive”, the IC50 [2] is reported as 18300 nM and the Activity [3] is reported as “inactive”.
`O=C(NC1CCNCC1)c1n[nH]cc1NC(=O)c1c(Cl)cccc1Cl` [AT-7519] showed an IC50 [2] of 710 nM.
For `O=C(CCC(=O)N1CCN(Cc2ccc(NC(=O)c3n[nH]cc3Nc3ncnc4[nH]ccc34)cc2)CC1)NCCNc1ccc2c(c1)C(=O)N(C1CCC(=O)NC1=O)C2=O` (stereo not drawn), the Activity [18] was “Active” and the Activity [19] was “Active”.
